Assay results: paper PMC3483449 (FEBS letters, 2012)

T1: mouse AA3 (Mus musculus, UniProt Q91XE4)
T1 sequence (Q91XE4 1-318): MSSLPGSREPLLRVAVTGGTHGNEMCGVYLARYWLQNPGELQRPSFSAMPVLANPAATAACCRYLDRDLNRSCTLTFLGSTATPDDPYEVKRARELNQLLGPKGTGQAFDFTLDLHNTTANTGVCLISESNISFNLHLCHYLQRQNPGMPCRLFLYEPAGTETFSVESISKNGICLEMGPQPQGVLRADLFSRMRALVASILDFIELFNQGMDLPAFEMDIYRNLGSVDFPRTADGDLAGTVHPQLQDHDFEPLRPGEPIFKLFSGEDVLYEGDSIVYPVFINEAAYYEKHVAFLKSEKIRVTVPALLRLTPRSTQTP

T2: mouse aminoacylase 3 (mouse, UniProt Q91XE4 1-318)
T2 sequence (looked up): T1 sequence (Q91XE4 1-318)

B1: HCVCP-long peptide (aa. 2-27) (peptide)
peptide: STLPKPQRKTKRNTIRRPQDVKFPGG

Experiments:
mouse AA3 [1] = molecular target: T1, mouse AA3; assay: Inhibition of Co2+-dependent endopeptidase activity of AA3; format: biochemical; conditions: 1 mg/ml Pefabloc SC
Method in brief: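 Cleavage reaction with N-terminally Strep(II)-tagged mouse AA3 (E. coli-expressed, Streptactin-purified): 3 µM enzyme plus 1 mM peptide or 0.1 mM His-tagged HCV core protein (aa 1–177) in 50 mM Tris-HCl pH 7.5 with 1 mM CoCl2, incubated 18 h at 37°C. Products were diluted to 50 µM peptide, then analysed by reverse-phase HPLC with UV and on-line ionspray triple-quadrupole MS. Cleavage sites were assigned from masses.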

mouse AA3 [2] = molecular target: T1, mouse AA3; assay: Peptide cleavage catalyzed by AA3; format: biochemical; conditions: 3 μM AA3, 1 mM peptide or 0.1 mM HCVCP, 50 mM Tris-HCl pH 7.5, 1 mM CoCl2, 18 h, 37°C; LC-MS
Method in brief: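 Recombinant mouse AA3 (N-terminal Strep(II) tag, expressed in E. coli, Streptactin-purified) was incubated with N-acetylated or free peptides, or with His-tagged HCV core aa 1–177 (genotype 1). Aliquots were diluted in water to 50 μM peptide, then run by reverse-phase HPLC (0.1% formic acid, 0–100% acetonitrile over 60 min) with UV and triple-quadrupole ESI-MS detection (m/z 300–2000). Cleavage sites were assigned from fragment masses.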

mouse aminoacylase 3 = molecular target: T2, mouse aminoacylase 3; assay: SPR

Row | Molecule | Hydrolysis (cleavage) by AA3 (mouse AA3 [2]) | further results
1 | Cl.NCCc1ccc(S(=O)(=O)F)cc1 [Pefabloc SC] | – | Inhibition of Co2+-dependent endopeptidase activity of AA3 (mouse AA3 [1]): ~ 50%
2 | casein | not hydrolyzed | –
3 | insulin B chain: standard protease substrate | not hydrolyzed | –
4 | B1 | – | Kd (mouse aminoacylase 3): 142 ± 11 µM
